Laboratory results from ChEMBL document CHEMBL3751835, “Discovery of the imidazole-derived GPR40 agonist AM-3189” (Bioorg Med Chem Lett, 2016).
The source made the active and inactive calls. No cut-off for these calls is given here.

Key:
[1] = Volume of distribution at steady state in dog at 0.5 mg/kg, iv; assay type: ADME, organism-based, Canis lupus familiaris; conditions: in vivo, read-out: Vdss
In short: (§1)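 Oral doses given as a suspension in aqueous 1% Tween 80 in 1% methylcellulose; IV doses formulated in 10% N,N-dimethylacetamide, 10% ethanol, 30% propylene glycol, 50% sterile water. Animals per species: mouse n = 2 (plasma from two mice at each time point), rat n = 2, dog n = 3, cynomolgus monkey n = 3.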

[2] = molecular target: T1, Peroxisome proliferator-activated receptor delta (Homo sapiens) (UniProt Q03181); assay: Activity at PPARdelta (unknown origin) by cell based assay
T1 sequence (whole entry): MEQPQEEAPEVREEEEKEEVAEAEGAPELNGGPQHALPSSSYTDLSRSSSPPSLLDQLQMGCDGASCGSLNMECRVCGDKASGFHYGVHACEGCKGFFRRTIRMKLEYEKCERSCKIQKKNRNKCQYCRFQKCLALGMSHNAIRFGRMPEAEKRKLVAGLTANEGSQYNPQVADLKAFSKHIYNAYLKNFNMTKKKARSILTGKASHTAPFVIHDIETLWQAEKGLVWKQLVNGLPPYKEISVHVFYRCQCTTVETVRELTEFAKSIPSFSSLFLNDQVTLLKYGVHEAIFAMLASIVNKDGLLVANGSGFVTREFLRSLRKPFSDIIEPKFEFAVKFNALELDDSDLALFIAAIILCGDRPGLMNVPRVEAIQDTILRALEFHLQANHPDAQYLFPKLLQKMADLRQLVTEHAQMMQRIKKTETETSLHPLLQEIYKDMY

Pancreatic islet [3] = assay: Induction of insulin release in human pancreatic islets; assay type: functional
[4] = Half life in rat at 0.5 mg/kg, iv; assay type: ADME, organism-based; conditions: in vivo; in short: as §1
[5] = Volume of distribution at steady state in mouse at 1 mg/kg, iv; assay type: ADME, organism-based; conditions: in vivo, read-out: Vdss; in short: as §1
[6] = Clearance in cynomolgus monkey at 0.5 mg/kg, iv; assay type: ADME, organism-based, Macaca fascicularis; conditions: in vivo; in short: as §1
[7] = molecular target: Free fatty acid receptor 1 (Rattus norvegicus) (UniProt Q8K3T4); assay: Agonist activity at rat GPR40 in presence of 0.01% human serum albumin relative to AMG 837
[8] = Cmax in mouse at 5 mg/kg, po; assay type: ADME, organism-based; set-up: dose 5 mg/kg, route oral; conditions: in vivo; in short: as §1
[9] = system: GPR40 (hamster, Mesocricetus auratus); assay: Agonist activity at hamster GPR40 in presence of 0.01% human serum albumin
Mus musculus = assay: Reduction of blood glucose AUC in human GPR40 knock-in chimeric mouse at 30 mg/kg, po administered 1 hr prior to glucose challenge by OGTT; assay type: functional, organism-based
In short: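 Female human GPR40 knock-in mice, 28 weeks old, fasted 6 h, then dosed by oral gavage with compound formulated in 1% methylcellulose, 1% Tween-80. Glucose 2 g/kg was given by oral gavage 1 h after the drug. Blood glucose was read from tail-vein samples at several time points with a glucometer.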

Pancreatic islet [10] = assay: Induction of glucose-stimulated insulin release in human GPR40 knock-in mouse pancreatic islets by insulin ELISA in presence of 0.1% human serum albumin and glucose; assay type: functional
In short: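 Islets were isolated from knock-in mice in which the mouse GPR40 gene is replaced by human GPR40. Glucose-stimulated insulin secretion was measured in buffer containing 16.7 mM glucose and 0.1% human serum albumin.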

Canis lupus familiaris = species on record: Canis lupus familiaris; assay: Agonist activity at dog GPR40 in presence of 0.01% human serum albumin relative to AMG 837
[11] = Clearance in dog at 0.5 mg/kg, iv; assay type: ADME, organism-based, Canis lupus familiaris; conditions: in vivo; in short: as §1
[12] = Cmax in dog at 2 mg/kg, po; assay type: ADME, organism-based, Canis lupus familiaris; set-up: dose 2 mg/kg, route oral; conditions: in vivo; in short: as §1
[13] = molecular target: T2, Peroxisome proliferator-activated receptor alpha (Homo sapiens) (UniProt Q07869); assay: Activity at PPARalpha (unknown origin) by cell based assay
T2 sequence (whole entry): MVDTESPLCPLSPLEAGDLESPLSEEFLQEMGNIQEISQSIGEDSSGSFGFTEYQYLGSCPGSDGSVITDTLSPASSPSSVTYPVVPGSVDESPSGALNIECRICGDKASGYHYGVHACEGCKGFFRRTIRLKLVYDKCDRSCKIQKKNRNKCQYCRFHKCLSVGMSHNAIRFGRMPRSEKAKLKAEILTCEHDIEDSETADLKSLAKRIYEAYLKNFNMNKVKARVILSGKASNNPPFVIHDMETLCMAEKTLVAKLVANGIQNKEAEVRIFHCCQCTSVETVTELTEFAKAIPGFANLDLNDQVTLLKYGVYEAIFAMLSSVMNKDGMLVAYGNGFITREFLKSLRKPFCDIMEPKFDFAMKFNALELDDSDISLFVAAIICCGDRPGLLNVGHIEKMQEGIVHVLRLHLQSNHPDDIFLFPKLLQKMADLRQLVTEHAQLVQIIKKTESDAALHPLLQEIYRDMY

[14] = Half life in cynomolgus monkey at 0.5 mg/kg, iv; assay type: ADME, organism-based, Macaca fascicularis; conditions: in vivo; in short: as §1
[15] = Half life in dog at 0.5 mg/kg, iv; assay type: ADME, organism-based, Canis lupus familiaris; conditions: in vivo; in short: as §1
[16] = molecular target: Free fatty acid receptor 1 (Macaca fascicularis, UniProt Q76JV1); assay: Agonist activity at cynomolgus monkey GPR40 in presence of 0.01% human serum albumin relative to AMG 837
[17] = molecular target: Free fatty acid receptor 1 (Macaca fascicularis) (UniProt Q76JV1); assay: Agonist activity at cynomolgus monkey GPR40 in presence of 0.01% human serum albumin relative to AMG 837 relative to AMG 837
[18] = Cmax in cynomolgus monkey at 5 mg/kg, po; assay type: ADME, organism-based, Macaca fascicularis; set-up: dose 5 mg/kg, route oral; conditions: in vivo; in short: as §1
[19] = Agonist activity at dog GPR40 in presence of 0.01% human serum albumin; set-up: species or system Canis lupus familiaris
[20] = Cmax in rat at 2 mg/kg, po; assay type: ADME, organism-based; set-up: dose 2 mg/kg, route oral; conditions: in vivo; in short: as §1
[21] = molecular target: T3, Free fatty acid receptor 1 (Sus scrofa) (UniProt F1RM69); assay: Agonist activity at pig GPR40 in presence of 0.01% human serum albumin
T3 sequence (whole entry): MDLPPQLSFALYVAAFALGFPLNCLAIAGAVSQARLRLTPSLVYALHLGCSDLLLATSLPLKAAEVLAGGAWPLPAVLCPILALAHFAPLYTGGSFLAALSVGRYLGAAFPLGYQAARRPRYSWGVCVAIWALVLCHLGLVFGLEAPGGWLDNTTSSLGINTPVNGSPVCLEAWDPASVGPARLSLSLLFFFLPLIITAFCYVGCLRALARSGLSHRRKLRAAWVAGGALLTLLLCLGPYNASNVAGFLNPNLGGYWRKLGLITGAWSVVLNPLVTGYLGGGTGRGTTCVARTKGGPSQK

[22] = Ratio of drug level in brain to plasma in rat at 5 mg/kg, po after 3 hrs; assay type: ADME, organism-based
[23] = Clearance in mouse at 1 mg/kg, iv; assay type: ADME, organism-based; conditions: in vivo; in short: as §1
[24] = molecular target: Free fatty acid receptor 1 (Mus musculus) (UniProt Q76JU9); assay: Agonist activity at mouse GPR40 in presence of 0.01% human serum albumin
[25] = Volume of distribution at steady state in cynomolgus monkey at 0.5 mg/kg, iv; assay type: ADME, organism-based, Macaca fascicularis; conditions: in vivo, read-out: Vdss; in short: as §1
[26] = Oral bioavailability in mouse at 5 mg/kg; assay type: ADME, organism-based; conditions: in vivo; in short: as §1

Free fatty acid receptor 1 (Mus musculus), sequence (Q76JU9 whole entry): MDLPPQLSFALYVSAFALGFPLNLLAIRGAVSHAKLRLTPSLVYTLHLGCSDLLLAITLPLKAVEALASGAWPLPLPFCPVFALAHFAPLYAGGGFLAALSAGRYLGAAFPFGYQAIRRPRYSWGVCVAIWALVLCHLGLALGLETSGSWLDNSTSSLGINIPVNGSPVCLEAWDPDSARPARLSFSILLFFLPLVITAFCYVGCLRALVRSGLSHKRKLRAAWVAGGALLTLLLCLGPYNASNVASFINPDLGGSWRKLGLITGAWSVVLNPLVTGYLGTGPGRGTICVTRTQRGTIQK
Free fatty acid receptor 1 (Rattus norvegicus), sequence (Q8K3T4 whole entry): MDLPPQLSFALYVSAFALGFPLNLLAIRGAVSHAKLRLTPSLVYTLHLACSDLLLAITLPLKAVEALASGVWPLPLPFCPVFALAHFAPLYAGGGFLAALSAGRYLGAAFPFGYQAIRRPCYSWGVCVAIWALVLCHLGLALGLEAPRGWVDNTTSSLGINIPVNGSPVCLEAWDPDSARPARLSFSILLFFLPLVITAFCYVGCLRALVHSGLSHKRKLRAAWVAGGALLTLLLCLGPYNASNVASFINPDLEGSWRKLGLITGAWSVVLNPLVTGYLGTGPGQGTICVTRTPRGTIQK
Free fatty acid receptor 1, sequence (Q76JV1 whole entry): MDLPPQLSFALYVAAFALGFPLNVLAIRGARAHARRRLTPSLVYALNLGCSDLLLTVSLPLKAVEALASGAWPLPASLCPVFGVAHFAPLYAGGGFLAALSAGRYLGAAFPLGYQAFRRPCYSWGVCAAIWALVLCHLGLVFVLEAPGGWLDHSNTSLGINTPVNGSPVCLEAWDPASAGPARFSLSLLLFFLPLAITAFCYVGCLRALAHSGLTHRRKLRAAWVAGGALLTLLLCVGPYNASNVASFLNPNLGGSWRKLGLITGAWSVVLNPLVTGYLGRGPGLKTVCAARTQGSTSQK
Free fatty acid receptor 1 (Macaca fascicularis), sequence (Q76JV1 whole entry): as above

In the case of Cc1cc(Cl)ccc1-c1cccc(COc2ccc([C@H](CC(=O)O)c3nccn3C)cc2)c1, the Vd [1] is reported as 0.58 L/kg, the Activity [2] is reported as “inactive” and the Activity (Pancreatic islet [3]) is reported as “Active”. For the same compound, the half-life [4] was 1.6 h, the Vd [5] was 0.78 L/kg and the clearance [6] was 4.5 mL/min/kg. The Emax [7] was 41%, the Cmax [8] was 4890 nM and the Activity [9] was “inactive”. The Activity (Mus musculus) was “Active”, the Activity (Pancreatic islet [10]) was “Active” and the Emax (Canis lupus familiaris) was 37%. The clearance [11] was 2.5 mL/min/kg, the Cmax [12] was 4400 nM and the Activity [13] was “inactive”. The half-life [14] was 7.6 h, the half-life [15] was 5.1 h and the EC50 [16] was 29 nM. For the same compound, the Emax [17] was 96%, the Cmax [18] was 1190 nM and the EC50 [19] was 37 nM. For the same compound, the Cmax [20] was 770 nM, the Activity [21] was “inactive” and the Kp at 3 h [22] was 0.04. The clearance [23] was 2.83 mL/min/kg, the Activity [24] was “inactive” and the Vd [25] was 1.6 L/kg. For the same compound, the bioavailability [26] was 100%.
